From article PMC11341692 (Nature Communications, 2024)

Tested on: NET formation in human peripheral blood neutrophils
Test: MPO-ANCA-IC-induced NET formation in primed human peripheral blood neutrophils
Assay type: cell-based
Conditions: for MPO-ANCA-IC-induced NET formation: avacopan 0.1 and 1 µM
Summary of the method: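 Neutrophils isolated with Polymorphprep from the blood of healthy volunteers (n = 3). Cells were pretreated 15 min with an NE inhibitor (0, 50, 500 µM) or a C5aR inhibitor (0, 0.1, 1 µM), then primed with 5 ng/ml TNF-α or 100 ng/ml C5a for 15 min at 37 °C. They were seeded on MPO-ANCA-IC-coated chambers at 5 × 10^5/well for 3–4 h at 37 °C, then PFA-fixed and stained for CD15, Cit-H3 and DAPI. DAPI-positive DNA area per neutrophil was taken from three random images per well.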

Row | Structure (SMILES) | DAPI-positive DNA area per neutrophil (TNF-α + MPO-ANCA-IC, sivelestat 0, 50, and 500 µM) | Neutrophil swelling (fold change) (TNF-α + MPO-ANCA-IC, sivelestat 500 µM) | MPO-ANCA-IC-induced NET formation (C5a-primed neutrophils) | MPO-ANCA-IC-induced NET formation (TNF-α-primed neutrophils)
1 | CC(C)(C)C(=O)Oc1ccc(S(=O)(=O)Nc2ccccc2C(=O)NCC(=O)O)cc1 [Sivelestat] | reduced by sivelestat dose-dependently and significantly | significantly suppressed |  | 
2 | Cc1ccc(NC(=O)[C@H]2CCCN(C(=O)c3c(C)cccc3F)[C@H]2c2ccc(NC3CCCC3)cc2)cc1C(F)(F)F [Avacopan, avacopan] |  |  | suppressed | but not in TNF-α-primed neutrophils
